# Only some compounds are listed: those with a hit (about 3.2% of all), similar ones and a draw of the others.
# PfHsp90 set2: inhibits growth of yeast expressing Plasmodium falciparum Hsp90. S. cerevisiae expressing PfHsp90, BacTiter-Glo ATP, 48 h; yeast lacking PDR1 and PDR3 efflux regulators. inhibition, % at 9.4 µM. 310,000 tested, 0.32% active;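 active = every replicate shows inhibition above about 80%, whatever the replicate mean, limit read from the data; inconclusive = mean inhibition reaches the set limit but some replicate falls short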;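 note: 0% = DMSO neutral controls and 100% = 20 µM radicicol positive controls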
# Cneo AK release: causes C. neoformans cell lysis; adenylate kinase release luminescence, 4 h; normalised: neutral wells 0, clomiphene wells 100; lysis activity, % at 15 µM; 360,000 tested, 0.2% active; AID 651654;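 active = mean lysis activity across replicates of at least 80%, whatever share of replicates individually reach that level; inactive = mean lysis activity below 80%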
#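 Assay system: C. neoformans cells. Amount: yeast cell density of 5 × 10^6 cells/mL. Technique: AK luminescence. Buffer or medium: YPD. Times: static 4 h at 37 °C with compound, 1 h detection. Dosing: single-point compound dose. Read-out: lysis from increased AK signal.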
# S100A4 MyoIIA: S100A4-myosin IIA interaction inhibition | P26447 | S100A4/TAMRA-MyoIIA peptide fluorescence polarization | inhibition, % at 10.7 µM | 360,000 tested, 0.14% active | AID 652163;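 active = mean inhibition of at least 70% across replicates, with every replicate also reaching that level; inconclusive = mean inhibition reaches 70% but some replicates fall short; inactive = mean inhibition below 70%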
# Target sequence (P26447 whole entry, looked up): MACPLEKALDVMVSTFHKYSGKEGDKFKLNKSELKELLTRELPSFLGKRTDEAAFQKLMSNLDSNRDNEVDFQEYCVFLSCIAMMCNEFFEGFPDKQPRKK
#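 Material: S100A4 monomer protein | Medium: HEPES pH 7.2 with CaCl2, KCl, NaCl, DTT, Triton | Reagent: Labelled myosin peptide probe, 5 nM | Doses: One dose per compound | Times: 5 min incubation before reading | Benchmarks: Neutral control DMSO, positive control TFP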
# Ecoli rRNA inh: selective bacterial rRNA inhibition in E. coli; GFP signal change (wild-type ribosome), % (concentration not given with the values); 350,000 tested, 1.6% active; E. coli WT GFP vs humanized-ribosome RFP mutants, fluorescence, 24 h; stronger effect = lower value; DMSO median 0, no signal -100;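 active = significant combined selectivity score with lowered wild-type GFP, culture density cut under 30%, mutant RFP and density less affected; inactive = any of these conditions unmet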
# MLL AF4-AF9 inh: inhibitors of human MLL-AF4/AF9 interaction; 350,000 tested, 0.47% active; inhibition, % at 10 µM; AlphaScreen, biotin-AF4 peptide binding to FLAG-AF9;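 active = every replicate reaching a set inhibition limit, whatever the replicate mean, cut at about 25% in these data; inconclusive = mean inhibition reaches that limit but some replicates miss it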;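 note: 0% = plate neutral control median and 100% = total signal loss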
# Target sequence (P42568 whole entry, looked up): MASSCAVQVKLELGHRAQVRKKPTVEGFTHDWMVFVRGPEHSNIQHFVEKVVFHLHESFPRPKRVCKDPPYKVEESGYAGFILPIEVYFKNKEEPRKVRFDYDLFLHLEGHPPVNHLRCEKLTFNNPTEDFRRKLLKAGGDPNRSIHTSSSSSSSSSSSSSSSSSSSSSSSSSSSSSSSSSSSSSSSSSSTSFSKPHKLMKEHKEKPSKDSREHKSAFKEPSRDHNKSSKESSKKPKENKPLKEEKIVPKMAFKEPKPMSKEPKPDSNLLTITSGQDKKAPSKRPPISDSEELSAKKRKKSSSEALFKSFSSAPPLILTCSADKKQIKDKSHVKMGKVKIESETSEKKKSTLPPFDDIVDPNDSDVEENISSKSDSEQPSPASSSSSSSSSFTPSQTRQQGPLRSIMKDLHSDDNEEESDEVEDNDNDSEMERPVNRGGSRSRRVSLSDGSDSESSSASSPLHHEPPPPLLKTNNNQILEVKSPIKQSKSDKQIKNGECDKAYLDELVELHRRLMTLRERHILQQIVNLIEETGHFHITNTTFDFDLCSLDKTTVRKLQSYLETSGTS
# DENV2 CPE rescue: protects cells from dengue virus 2 cytopathic effect. CPE inhibition, % at 9.99 µM. AID 651640. 350,000 tested, 1.7% active. DENV2-infected cells, cytopathic effect rescue, plate reader; in the data active = CPE inhibition above about 20%, passing the limit was not always enough; inconclusive = no clear call, values can overlap the other calls; tested in BHK-21 cells;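 note: 0% = median of neutral control wells and 100% = median of positive control wells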
# An asterisk follows results filed as active; u = inconclusive; x = not tested or not shown; ! = a repeat was not active.
SMILES,PfHsp90 set2,Cneo AK release,S100A4 MyoIIA,Ecoli rRNA inh,MLL AF4-AF9 inh,DENV2 CPE rescue
Cc1oc(/N=C/c2ccccc2)c(C#N)c1C,-1,0,-18,31,3,22*
CC(C)=CCC/C(C)=C/CC/C(C)=N/O,12,0,-7,x,0,x
CCOC(=O)N1CCN(c2nc3ccccc3n3cnnc23)CC1,-17,x,-1,-17*,-55,-5
Cc1ccc2nc(SCC(=O)Nc3cccc(S(=O)(=O)N(C)C)c3)[nH]c2c1,12,x,x,x,x,x
CCCOC(=O)c1ccc(O)cc1,-7,-2,-7,-1,-3,26*
Cc1cc(Cl)ccc1NNC(=O)CCc1ccccc1,-17,x,-2,-29*,3,3
C#Cc1cccc(C(=O)N2CCCC(Nc3cccc(F)c3)C2)c1 (configuration not stated),-4,-1,-3,-33*,1,1
Cc1cccc(CSCC(=O)N2CCN(S(=O)(=O)c3ccccc3C#N)CC2)c1,x,1,-2,-16*,3,10
CCCN(C)C[C@H]1Oc2ncc(C#CC3(O)CCCC3)cc2C(=O)N([C@H](C)CO)C[C@H]1C,x,-3,-8,7,0,27*
C[C@@H]1CCCCO[C@H](CN(C)S(=O)(=O)c2ccccc2)[C@H](C)CN([C@@H](C)CO)C(=O)c2cc(NS(=O)(=O)c3cccs3)ccc2O1,x,48,-53,-4,-2,x
Cc1[nH]c(=O)c(C#N)c(C)c1CCC(=O)NCc1cccc(C(F)(F)F)c1,2,-4,-2,6,-1,28*
O=[N+]([O-])c1ccc(/C=N/Nc2ncccc2[N+](=O)[O-])s1,2,4,5,8,-1,-3
CC(C)(C)C1C/C(=C/c2ccccn2)C(=O)/C(=C/c2ccccn2)C1 (configuration not stated),100*,-8,x,x,x,x
CC(=O)N1CCCCN2[C@H](CO)[C@H](c3ccc(C#Cc4ccccc4F)cc3)[C@@H]2C1,x,0,97*,-51,-2,12
COc1ccccc1S(=O)(=O)N[C@@H]1C=C[C@H](CC(=O)NCc2cc(F)cc(F)c2)O[C@@H]1CO,x,9,10,-1,-4,17
COC(=O)C[C@@H]1C[C@@H]2c3cc(NC(=O)Nc4ccccc4)ccc3O[C@@H]2[C@@H](CO)O1,x,57,25,7,0,-5
CO[C@H]1CN(C)C(=O)c2ccc(NC(=O)NC(C)C)cc2OC[C@@H](C)NC[C@H]1C,x,82*,6,2,-2,-11
CCC(=O)N[C@@H]1CC[C@@H](CCn2cc(C3CC3)nn2)O[C@H]1CO,x,-1,-11,4,-3,14
CCOc1ccccc1C=C1SC(=S)NC1=O,-7,1,-5,-51,-3,35*
C[C@@H]1CN([C@H](C)CO)C(=O)c2cc(NS(=O)(=O)c3cccs3)ccc2O[C@@H](C)CCCCO[C@@H]1CN(C)Cc1ccc2c(c1)OCO2,x,-1,x,-5,x,-14
Cc1cc(C)cc(N(CC(=O)NCc2ccco2)S(=O)(=O)c2c(C)noc2C)c1,10,0,-7,9,6,41*
CC(C)CC#Cc1cnc2c(c1)C(=O)N([C@@H](C)CO)C[C@@H](C)[C@H](CN(C)C(=O)c1ccccc1F)O2,x,x,x,-2,4,x
O=C(c1cccnc1)N1CCCCN2[C@@H](CO)[C@H](c3ccc(C#Cc4ccccn4)cc3)[C@@H]2C1,x,1,-2,8,-6,-4
COc1ccc2cc(C[C@@H]3CC[C@@H](CO)O3)ccc2c1,8,-2,-1,-23*,-2,4
C[C@H](CO)N1C[C@H](C)[C@H](CN(C)C(=O)c2ccccc2)Oc2cc(C#CC3(O)CCCC3)ccc2S1(=O)=O,x,-4,-1,-2,1,16
SMILES,PfHsp90 set2,Cneo AK release,S100A4 MyoIIA,Ecoli rRNA inh,MLL AF4-AF9 inh,DENV2 CPE rescue
CCCC#Cc1cnc2c(c1)C(=O)N([C@H](C)CO)C[C@H](C)[C@@H](CN(C)Cc1ccc3c(c1)OCO3)O2,x,3,u,0,6,14
CC(C)NC(=O)Nc1ccc2c(c1)C(=O)N([C@H](C)CO)C[C@H](C)[C@@H](CN(C)C(=O)c1ccncc1)OCCCC[C@H](C)O2,x,1,3,1,-1,-5
CC(C)NC(=O)N(C)C[C@@H]1OCCCC[C@@H](C)Oc2ccc(NC(=O)Nc3ccc(F)cc3)cc2C(=O)N([C@H](C)CO)C[C@@H]1C,x,-2,3,1,0,48*!
COc1cccc(OC)c1Nc1nc(C)nc2c1nnn2Cc1ccccc1Cl,-62,-2,21,7,-6,60*
CC1=Nc2ccccc2N=C(NC(=O)CSC(=S)N2CCN(C)CC2)C1c1ccccc1 (configuration not stated),-6,0,-2,-3,7,-2
COC(=O)c1ccc(N2CCc3ccccc32)c([N+](=O)[O-])c1,6,-3,3,-22,33*,-1
CCC(=O)N/N=C/c1ccc(-c2ccc([N+](=O)[O-])cc2)o1,5,-2,4,11,1,-5
CCN(CC)CCN1CCn2c3c(c4cc(C)ccc42)CCCC31 (configuration not stated),23,x,-1,-4,27*,-10
CC(C)OC(=O)N(C)C[C@H]1OCc2ccccc2-c2ccccc2C(=O)N([C@@H](C)CO)C[C@H]1C,x,x,x,2,x,x
Oc1c(Br)cc(Br)c2cccnc12,107*,-5,4,x,-4,-6
COc1ccc(S(=O)(=O)N(C)C[C@@H]2OCCCC[C@@H](C)Oc3ccc(NC(=O)CCC(F)(F)F)cc3C(=O)N([C@H](C)CO)C[C@H]2C)cc1,x,-4,6,-1,0,-9
COc1cc(C(=O)NC(=S)NNC(=O)c2ccc3c(c2)OCO3)cc(OC)c1OC,13,-5,6,-23*,-4,-3
COc1ccc(S(=O)(=O)N(C)C[C@@H]2OCCCC[C@H](C)Oc3ccc(NC(=O)CCCN(C)C)cc3C(=O)N([C@H](C)CO)C[C@@H]2C)cc1,x,1,56,1,3,8
